The list is not random: actives were taken first. Their share in the collection is about 2.3%.
Rpn11 inh = Rpn11 (PSMD14) deubiquitinase inhibitors, primary screen, biochemical, fluorescence polarization, uHTS. human 26S proteasome, Ub4-pepOG fluorescence polarization; 20S core pre-blocked with epoxomicin. inhibition, % at 20 µM. 0.59% of 360,000 active. AID 588493, 2011;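 active means inhibition at 20 µM, scaled to each plate's controls, above about 33%, limit read from the data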
STEP inh = STEP phosphatase inhibitors, primary screen, biochemical, fluorescence intensity, uHTS; 0.25% of 360,000 active; recombinant STEP, OMFP fluorogenic substrate; Tyrosine-protein phosphatase non-receptor type 5 (Homo sapiens), P54829; inhibition, % at 20 µM;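 active means inhibition at 20 µM, scaled per plate between control wells, above about 37%, limit read from the data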;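 further: 0% = DMSO with enzyme and substrate and 100% = substrate only without enzyme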
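Assay system: isolated STEP enzyme. Buffer or medium: pH 6.0 Bis-Tris with DTT and Tween 20. Also added: fluorogenic phosphatase substrate OMFP at 25 µM final. Dosing: 20 µM, 1% DMSO. Timing: 20 min reaction, room temperature, in the dark. Measured by: fluorescence intensity, excitation 480 nm, emission 540 nm. Evaluation: normalized % inhibition.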
Scp-1 inhibitor = Scp-1 phosphatase inhibitors, primary screen, biochemical, colorimetric, uHTS; inhibition, % at 20 µM; Recombinant Scp1, phosphopeptide, malachite green phosphate absorbance; Carboxy-terminal domain RNA polymerase II polypeptide A small phosphatase 1 (Homo …; 0.88% of 340,000 active;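 active means inhibition above about 50% at 20 µM, limit read from the data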;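 further: plate controls were DMSO wells with enzyme for no effect and wells lacking enzyme for full effect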
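System: truncated SCP-1 phosphatase (76-261aa); medium: Tris acetate buffer pH 5.5 with MgCl2 and Tween-20; incubation: 45 min room-temperature reaction, 5 min colour, 30 min stabiliser; compound: single 20 µM dose, 1% DMSO; reagent: Phosphorylated 17-residue peptide substrate; read-out: % inhibition at 20 µM; technique: colorimetric free-phosphate detection, absorbance 630 nm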
DNMT1 block = human DNMT1 methyltransferase inhibitors, primary screen, biochemical, molecular beacon, fluorescence, HinP1I cleavage, uHTS. DNA (cytosine-5)-methyltransferase 1 (Homo sapiens), P26358. inhibition (reported as % activation of signal), % at 10 µM. 0.83% of 360,000 active. AID 588458, 2011; in the data active means inhibition above about 50%
Target sequence (P26358 504-1616 limits assumed): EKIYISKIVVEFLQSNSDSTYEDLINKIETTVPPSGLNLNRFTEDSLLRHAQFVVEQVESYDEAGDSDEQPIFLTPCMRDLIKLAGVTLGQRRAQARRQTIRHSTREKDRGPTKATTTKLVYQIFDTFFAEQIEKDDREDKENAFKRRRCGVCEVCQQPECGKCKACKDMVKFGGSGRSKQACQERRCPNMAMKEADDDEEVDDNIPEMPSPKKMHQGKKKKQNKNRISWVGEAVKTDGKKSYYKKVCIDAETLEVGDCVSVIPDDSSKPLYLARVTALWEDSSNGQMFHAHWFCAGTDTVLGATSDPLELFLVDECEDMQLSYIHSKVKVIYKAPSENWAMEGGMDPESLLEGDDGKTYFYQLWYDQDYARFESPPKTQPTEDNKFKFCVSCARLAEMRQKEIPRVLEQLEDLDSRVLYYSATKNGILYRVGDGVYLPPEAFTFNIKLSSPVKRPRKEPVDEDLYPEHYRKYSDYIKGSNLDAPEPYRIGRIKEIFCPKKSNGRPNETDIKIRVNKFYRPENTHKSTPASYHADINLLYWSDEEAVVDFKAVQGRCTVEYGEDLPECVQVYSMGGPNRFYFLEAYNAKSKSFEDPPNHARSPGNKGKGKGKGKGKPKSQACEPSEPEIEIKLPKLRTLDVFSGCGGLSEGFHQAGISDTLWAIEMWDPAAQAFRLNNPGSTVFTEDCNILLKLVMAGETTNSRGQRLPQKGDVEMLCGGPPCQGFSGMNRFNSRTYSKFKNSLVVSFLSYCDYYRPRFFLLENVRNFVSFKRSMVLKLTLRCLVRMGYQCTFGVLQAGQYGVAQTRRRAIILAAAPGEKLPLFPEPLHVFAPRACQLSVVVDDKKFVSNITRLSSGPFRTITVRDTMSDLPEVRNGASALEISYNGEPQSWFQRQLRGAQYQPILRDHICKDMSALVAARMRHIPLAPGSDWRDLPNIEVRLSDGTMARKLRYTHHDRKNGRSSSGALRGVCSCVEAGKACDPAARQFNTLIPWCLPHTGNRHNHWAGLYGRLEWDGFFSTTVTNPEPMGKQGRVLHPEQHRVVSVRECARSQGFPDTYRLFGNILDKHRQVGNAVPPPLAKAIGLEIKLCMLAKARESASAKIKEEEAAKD
SUMO1 PPI mod = modulators of SUMO1 protein-protein interactions, primary screen, biochemical, uHTS. Small ubiquitin-related modifier 1 (Homo sapiens), P63165. SUMO1 binding to a labelled peptide, TR-FRET, 1 h. inhibition, % at 20 µM. 0.33% of 360,000 active; in the data active means inhibition above about 37%
LMPTP block = LMPTP phosphatase inhibitors, primary screen, biochemical, fluorescence intensity, uHTS; recombinant LMPTP-A, OMFP fluorogenic substrate; AID 651560, 2012; inhibition, % at 20 µM; 0.22% of 360,000 active;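 active means compounds that cut the enzyme signal by at least half of the control window in the single-dose screen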;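 further: plate controls were DMSO wells with enzyme plus substrate for no effect and substrate without enzyme for full effect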
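Test system: LMPTP-A, protein tyrosine phosphatase of low molecular weight; Input: 0.625 nM enzyme; Incubation: 50 min dark incubation at room temperature; Signal: endpoint fluorescence intensity from OMFP dephosphorylation; Read-out basis: % inhibition versus control wells.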
Beacon interf DR = spectral interference with molecular beacon fluorescence, dose response, artefact control for DNMT1 inhibitor project, biochemical, fluorescent molecular beacon. IC50, µM. shares compounds with DNMT1 block. spectral interference counter-screen. AID 602382, 2012. 200 tested, under 10 active; call rule not given here
DNMT1 confirm = DNMT1 methyltransferase inhibitor retest, confirmation, biochemical, molecular beacon, fluorescence, single concentration; shares compounds with DNMT1 block; DNMT1 molecular beacon HinP1I cleavage; inhibition, % at 10 µM; 8% of 2,300 active;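 active means average inhibition of at least 30% in the single-concentration confirmation test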
DNMT1 interf = counter-screen for DNMT1 inhibitors: spectral interference; shares compounds with DNMT1 block; DNMT1 molecular beacon spectral interference counterscreen, fluorescence 485/520; activation (fluorescence interference), % at 10 µM; 1% of 2,300 active; AID 602387;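 active means activation of at least 30% at 10 µM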;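 further: DNMT1 catalytic domain with a HinP1I cleavage step and a FAM/dabcyl DNA beacon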
* = called active by the depositor; . = no result given.

SMILES | Rpn11 inh | STEP inh | Scp-1 inhibitor | DNMT1 block | SUMO1 PPI mod | LMPTP block | DNMT1 confirm | DNMT1 interf | others
CCOC(=O)c1cc(-c2ccc(F)cc2)n(CC(=O)Nc2nccs2)c1C | -5.8 | -2.5 | -1.6 | -13.0 | 1.4 | 0.6 | . | .
O=C(CCc1nc2ccccc2c(=O)[nH]1)Nc1nnc(SCc2ccc(F)cc2)s1 | 12.1 | 1.2 | -0.6 | 63.5* | 6.8 | 5.3 | 1.8 | 77.0*
Cc1ccccc1CNc1ccc(C(CC(N)=O)NC(=O)c2ccc(Br)cc2)cc1[N+](=O)[O-] (centres undefined) | 8.8 | -1.0 | -10.3 | 61.1* | -13.8 | -0.2 | 0.4 | -0.9
CCOC(=O)CNC(=O)CSc1nc(Cc2ccccc2)nc2ccccc12 | -8.0 | 0.7 | -1.2 | -0.5 | -4.3 | 0.8 | . | .
Cc1ccc(/C=C/C(=O)Nc2nnc(SCc3ccc(C#N)cc3)s2)o1 | 17.8 | 3.3 | -1.2 | 44.2 | 5.2 | 1.3 | 18.5 | 3.0
O=C1c2ccccc2C(=O)N1CCc1c(-c2[nH]c3ccccc3c2CCN2C(=O)c3ccccc3C2=O)[nH]c2ccccc12 | 2.7 | 3.0 | -4.2 | 55.7* | 3.1 | -1.6 | 2.7 | 0.7
FC(F)(F)c1ccccc1NC(=S)Nn1cnnc1 | -1.5 | 4.5 | -8.0 | 1.4 | 2.8 | -0.3 | . | .
Cc1oc2c(c1C(=O)c1ccc(Cl)cc1)C(=O)C(=O)c1ccccc1-2 | -3.1 | 9.8 | 0.0 | 73.9* | 15.9 | 1.8 | 21.1 | -8.5 | Beacon interf DR=>99
C/C(=N\NC(=O)c1cc(O)cc(O)c1)c1ccc(NC(=O)Cc2ccccc2)cc1 | 5.8 | 97.5* | 86.6* | 84.8* | 78.4* | 69.3* | 51.2* | -1.9 | Beacon interf DR=>99
Cn1c(-c2ccccc2)cc(=O)n1-c1ccccc1 | -3.3 | 1.2 | -5.0 | 70.0* | 4.1 | 0.4 | 7.3 | 5.5
COc1ccc(C(=O)CC(=O)C(=O)NCCc2cccc(C)c2)cc1 | 16.0 | 0.3 | -14.3 | 89.3* | 1.4 | 0.6 | 1.9 | 4.4
Cc1[nH]n(C)c(=O)c1[N+](=O)[O-] | -3.6 | -1.5 | 2.5 | 55.6* | 0.7 | -0.9 | 1.8 | 2.8
COc1ccc(S(=O)(=O)N2CCCOC2CNC(=O)C(=O)NCc2ccco2)cc1C (centres undefined) | 0.9 | -2.7 | 2.9 | 71.3* | -4.0 | -1.1 | 2.3 | 6.6
NC(=O)CC(NC(=O)Cc1ccc(Br)cc1)c1ccc(NCCc2ccccc2F)c([N+](=O)[O-])c1 (centres undefined) | 22.9 | 1.6 | -5.8 | 37.6 | -4.9 | 1.5 | . | .
O=C(N/N=C/c1ccc(F)cc1)c1c(O)c2ccccc2[nH]c1=O | 13.5 | 2.2 | -3.9 | 53.8* | 1.8 | 7.7 | 3.2 | -5.7
COc1ccc(S(=O)(=O)N2CCOC2CNC(=O)C(=O)NCc2ccco2)cc1C (centres undefined) | -13.3 | -1.9 | -12.3 | 0.3 | 3.9 | -0.8 | . | .
COc1ccc(C2SCC(C(=O)NCc3ccc(F)cc3)N2C(C)=O)cc1 (centres undefined) | 0.0 | 0.3 | -9.1 | 7.2 | 1.5 | -0.6 | . | .
Oc1ccc(Cl)cc1N=Nc1ccccc1 | 7.6 | 1.1 | -9.4 | -0.8 | -11.3 | 2.2 | . | .
CC(C)(C)c1ccc(/C=N/NC(=O)C2CCCC2)cc1 | -1.6 | -2.2 | -1.8 | 76.8* | -7.2 | 1.6 | 1.1 | 2.1
CCOC(=O)c1nc2sc3c(c2c(=O)[nH]1)CCCC3 | 3.2 | 4.2 | 5.7 | 2.0 | -0.2 | 0.6 | . | .
Cc1ccc(OCc2nn3c(-c4ccco4)nnc3s2)cc1 | -3.5 | 3.6 | -1.8 | 2.7 | 0.6 | -0.3 | . | .
Cc1ccc(NCC(=O)N/N=C\c2cccc(O)c2)cc1 | -5.4 | -3.8 | -3.4 | 57.8* | 1.3 | -0.1 | -0.4 | 4.1
COc1ccc(NC(=O)N(C)[C@H]2C[C@H]3c4[nH]c5ccc(-c6ccc(OC)cc6)cc5c4CCN3C[C@H]2[C@H](C)O)cc1 | 18.4 | 2.0 | . | -20.4 | -41.5 | -2.4 | . | .
Cc1cccc(-c2n[nH]c(=S)n2/N=C/C=C/c2ccco2)c1 | 9.3 | 3.8 | -22.6 | 66.2* | 7.7 | 15.8 | 1.7 | 3.6
COc1cccc(CC(NC(C)=O)C(=O)NC2CCN(S(=O)(=O)c3ccc(NC(C)=O)cc3)CC2)c1 (centres undefined) | 5.2 | -2.9 | 28.5 | 5.4 | -0.2 | 0.8 | . | .
SMILES | Rpn11 inh | STEP inh | Scp-1 inhibitor | DNMT1 block | SUMO1 PPI mod | LMPTP block | DNMT1 confirm | DNMT1 interf | others
Cc1ccc(S(=O)(=O)NC(C)CCc2ccccc2)cc1 (centres undefined) | -7.4 | 1.7 | -2.2 | -3.3 | 1.5 | 3.2 | . | .
COc1cc2ccccc2cc1C(=O)N/N=C/c1cccs1 | 1.5 | 1.9 | . | 1.3 | -22.2 | 0.3 | . | .
CC(=O)OCCn1c2nc(=O)[nH]c(=O)c-2nc2cc(C)c(C)cc21 | -210.9 | -201.0 | 0.8 | 192.3* | -62.7 | -20.4 | 139.6* | 134.4*
CC1NC(=O)NC1CCCCC(=O)O (centres undefined) | -8.3 | 0.3 | -2.6 | 6.1 | 3.3 | -1.5 | . | .
CCc1nc(N=Nc2c(O)[nH]c3ccccc23)c2c3c(sc2n1)CCC3 | -13.8 | 1.2 | 4.5 | 64.4* | -3.3 | -0.2 | 1.9 | -3.7
Cc1nn(Cc2c(Cl)cccc2Cl)c(C)c1NC(=O)c1cn(-c2ccccc2)nc1-c1ccccc1 | 1.6 | 5.2 | 0.8 | 67.8* | -2.1 | 2.2 | -1.6 | -5.7
CC1Sc2ccc(C(=O)N(CCc3ccccc3)Cc3ccccc3)cc2NC1=O (centres undefined) | -1.1 | 0.2 | . | 82.9* | 2.9 | 1.6 | 1.3 | 7.2
O=C(CC(=O)Nc1ccccc1[N+](=O)[O-])Nc1ccccc1[N+](=O)[O-] | -6.2 | -0.1 | 4.5 | -1.0 | -24.6 | -1.7 | . | .
O=C(C[C@@H]1C/C=C\C[C@@H](Cc2ccc(F)cc2)C(=O)OC[C@@H](Cc2ccccc2)NC1=O)N[C@H](CO)Cc1ccccc1 | 1.8 | -0.9 | -2.3 | 68.2* | 1.9 | 2.0 | 3.1 | -0.1
CCOc1ccc(-c2nnc(SCC(=O)Nc3ccc4c(c3)c3ccccc3n4CC)n2N)cc1 | -2.1 | -2.2 | 12.1 | 59.4* | 7.2 | 2.1 | 1.4 | 2.1
